# In the library only some 3.7% were active in any assay of this set; here they are far more common.
# SR-BI DiI inh – mouse SR-BI HDL lipid transfer inhibition; Q61009; ldlA[mSR-BI] CHO cells, DiI-HDL uptake fluorescence, 3 h; inhibition, % at 12.5 µM; 320,000 tested, 0.96% active; AID 488896;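 active = mean replicate inhibition of at least 70% and a set share of replicates each scoring 70 or more; inconclusive = meets just one of the two criteria; inactive = fails both criteria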
# AHR act – activates the human aryl hydrocarbon receptor | AHR-responsive luciferase reporter cells, luminescence | 320,000 tested, 2.5% active | AID 2796 | P35869 | activation, % at 5 µM; in the data active = activation above about 47%
# FXN GAA850 act – frataxin GAA850 promoter activation. 360,000 tested, 0.56% active. AID 540364. activation, % at 6 µM. HEK293 lucGAA850 FXN promoter luciferase reporter, 24 h; percent of 10 µM SAHA response;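 active = activation above the average of all compounds screened plus 3 SD, cutoff fixed separately per campaign, cut at about 7.5% in these data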
# SR-BI uptake up – SR-BI HDL lipid transfer activation; activation, % at 12.5 µM; AID 504775; 320,000 tested, 0.096% active; CHO ldlA[mSR-BI] cells, DiI-HDL uptake fluorescence, 3 h; 100 = double the neutral-control signal;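 active = mean replicate activation of at least 60% and every replicate at or above 60%; inconclusive = mean or all-replicate condition met, but not both; inactive = mean below 60% and not all replicates reaching 60%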
#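 System: LDL receptor-deficient CHO ldlA cells overexpressing murine SR-BI | Timing: 3 h uptake period with compound, 37 °C | Medium: HEPES-buffered (25 mM, pH 7.4) F12 plus 0.5% BSA | Dosing: Single-point compound dose | Signal: Bottom-read fluorescence, 550/595 nm | Read-out: Retained DiI signal reflecting DiI-HDL uptake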
# GASC-1 inh – blocks human GASC-1 demethylase activity. GST-JMJD2C(1-420) H3K9me3 demethylation, DELFIA europium. inhibition, % at 2.35 µM. Q9H3R0. 330,000 tested, 0.069% active;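 active = more than half of a compound's replicate wells show inhibition beyond 50%, single wells judged on their own value; inconclusive = some, but no more than half, of replicates pass 50% inhibition; inactive = no replicate passes 50% inhibition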;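 note: signal counts dimethyl H3K9 product captured on neutravidin plate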
# Target sequence (Q9H3R0 1-420 limits assumed): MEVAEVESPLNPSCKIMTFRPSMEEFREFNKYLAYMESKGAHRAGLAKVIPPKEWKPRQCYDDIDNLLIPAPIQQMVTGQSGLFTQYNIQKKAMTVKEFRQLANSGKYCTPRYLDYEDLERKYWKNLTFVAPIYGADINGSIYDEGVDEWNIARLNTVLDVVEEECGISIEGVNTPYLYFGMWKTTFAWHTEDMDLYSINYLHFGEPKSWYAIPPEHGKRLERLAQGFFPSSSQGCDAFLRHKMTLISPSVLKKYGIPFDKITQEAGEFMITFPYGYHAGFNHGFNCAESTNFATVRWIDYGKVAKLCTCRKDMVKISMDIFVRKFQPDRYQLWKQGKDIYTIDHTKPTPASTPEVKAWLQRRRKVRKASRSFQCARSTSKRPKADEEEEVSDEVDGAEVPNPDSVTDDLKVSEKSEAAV
# A number is an active result; . = inactive; ? = inconclusive; / = not tested or not shown.
SMILES,SR-BI DiI inh,AHR act,FXN GAA850 act,SR-BI uptake up,GASC-1 inh
COCCNc1nnc(SCC(=O)Nc2sc3c(c2C(=O)c2ccccc2)CCCC3)s1,75,.,.,.,.
CCOC(=O)c1ccc(Nc2ncnc3ccc(C)cc23)cc1,.,.,.,.,.
CCOc1cnc(C(=O)NNC(=O)C(Br)C(C)C)o1 (configuration not stated),.,.,.,.,.
O=c1[nH]c2ccc(NCc3ccc(OCc4ccccc4Cl)cc3)cc2[nH]1,.,/,.,.,.
CCCCNc1c(-c2cccc(-c3ccc(OC)cc3)c2)nc2ccc(C)cn12,.,.,.,.,.
O=C(O)CCCCCNc1nc(-c2ccccc2)nc2ccccc12,.,.,.,.,.
O=C(NCC1CCCO1)c1ccc(NC(=O)c2cc(F)c(F)cc2Cl)cc1 (configuration not stated),.,.,.,.,.
CC(Oc1cc2oc(=O)c3c(c2cc1Cl)CCC3)C(=O)NCc1cccnc1 (configuration not stated),86,.,.,.,.
CNC(=O)c1csc(-c2ccncc2)n1,.,.,.,.,.
Cc1ccc(Nc2nnc(SCc3cc(=O)n4ccsc4n3)s2)c(C)c1,.,48,.,.,.
COc1ccc2c(c1)c(C(=O)N/N=C/c1ccccc1Cl)c(C)n2C,.,57.1,.,.,.
CSc1cccc(NC(=O)CCn2c(=O)c3cccn3c3cccnc32)c1,77.2,.,.,.,.
Cc1c(NC(=O)CSc2nnc(-c3ccccc3F)o2)c(=O)n(-c2ccccc2)n1C,/,/,.,/,/
Cc1cccc(N2CCN(c3ccc(N4C(=O)CCCC4=O)cc3[N+](=O)[O-])CC2C)c1 (configuration not stated),/,70,.,/,.
COc1cccc2c1oc1c(SCc3nc4ccccc4[nH]3)nc(C)nc12,.,59,.,.,/
Cc1cc(C)c2c(n1)sc1c(O)cc(=O)[nH]c12,.,.,.,.,.
CC1=CC(C)(C)N2C(=O)C3(NCCc4c3[nH]c3ccccc43)c3cc(C)cc1c32 (configuration not stated),88,.,.,.,.
CN(C)CCCNc1ccc(-c2cc(Nc3cccc(Cl)c3)ncn2)cn1,.,.,.,.,.
Cc1ccc(Nc2nc(N)nc(CSCCO)n2)cc1,.,48.3,.,.,.
O=C(COc1ccc(-c2nnco2)cc1)Nc1c(F)cccc1F,.,.,.,.,.
CC(=O)N1CCN(c2ccc(NC(=O)c3cc4ccccc4o3)cc2)CC1,.,.,.,.,.
O=c1oc(-c2cccs2)nc2sc3c(c12)CCCC3,.,.,.,.,.
CC1CCN(c2nc(/C=C/c3ccccc3)nc3ccccc23)CC1,.,71.7,.,.,.
O=C(CCl)Nc1cc2[nH]c(=O)[nH]c2cc1Br,.,.,.,.,.
C#CCOCCOCCOCCNc1nc(N2CCN(C(=O)CCCCCCCCCCNC(=O)[C@H](CO)n3cc(CCCSC)nn3)CC2)nc(N2CCN(C(=O)CCCCCCCCCCNC(=O)[C@H](CCCN=C(N)N)n3cc(C[C@@H](C)CC)nn3)CC2)n1,.,.,.,.,57.4
SMILES,SR-BI DiI inh,AHR act,FXN GAA850 act,SR-BI uptake up,GASC-1 inh
O=C1C2C3C=CC(C3)C2C(=O)N1CCN1CCN(Cc2ccc([N+](=O)[O-])cc2)CC1 (configuration not stated),.,.,.,.,.
COc1ccc(N2CCN(C(=O)c3cccnc3SCc3cccc(Br)c3)CC2)cc1,.,.,.,.,.
COc1ccc(Cl)cc1N(CC(=O)NCCSc1ccccn1)S(=O)(=O)c1ccccc1,/,.,.,/,.
COc1ccc(NC(=S)NNC(=O)c2ccccc2OC(F)F)cc1,.,118,.,.,.
COc1ccccc1CCNC(=O)c1cc(-c2ccccn2)nc2ccc(Br)cc12,/,.,/,/,.
c1cncc(-c2nc(N3CCOCC3)c3ccccc3n2)c1,.,77.5,.,.,.
CCOc1cc(C(=O)N(CC)CC(=O)Nc2ccc3c(c2)OCCO3)ccc1OC,.,.,.,.,.
CCCCNc1c(-c2ccc(-c3cccc(Cl)c3)cc2)nc2ccccn12,.,55.8,.,.,.
COc1ccc(NC(=O)c2cc(-c3ccccc3Cl)on2)cc1,.,56,.,.,.
CC(C)(C)NC(=O)CCCSc1nc2ccccc2s1,.,.,.,.,.
COc1ccc(CCNC(=O)CCCn2c(=O)c3cccn3c3cccnc32)c(OC)c1,71.3,.,.,.,.
N#Cc1c(NC(=O)/C=C/c2ccco2)sc2c1CCCC2,80.1,.,.,.,.
O=C(CCSc1nc2ccccc2s1)N/N=C/c1c(O)ccc2ccccc12,105,.,.,.,.
O=C(c1cc(C(=O)N2CCCC2)cc([N+](=O)[O-])c1)N1CCCC1,.,.,.,.,.
O=C(Nc1ccc2nsnc2c1)N1CCCCCC1,/,.,.,/,.
Cc1ccc(-c2cc(C(F)F)nc(NCC3CCCO3)n2)cc1 (configuration not stated),.,.,.,223,.
COc1ccc(-c2nc(-n3c(C)c(C(C)=O)c(C(C)=O)c3C)sc2C)cc1OC,.,.,.,.,.
CCOc1cccc(CNn2cnnc2)c1OCc1ccccc1Cl,.,.,.,.,.
OC(CNCc1ccccc1Cl)C(F)(F)F (configuration not stated),.,.,.,.,.
Cc1ccc(C(=O)Nc2sc3c(c2C#N)CCCCC3)cc1C,.,70.8,.,.,.
Cc1cc(-c2n[nH]c(=S)n2/N=C/c2ccccc2[N+](=O)[O-])n[nH]1,.,47.6,.,.,.
O=C(N/N=C/c1ccc(OCc2ccc(F)cc2)cc1)c1ccccc1,.,.,.,.,.
O=C(O)c1cccc2c(-c3ccccc3)c(-c3ccccc3)[nH]c12,.,.,.,.,.
CCOC(=O)C1=C(O)/C(=C/c2ccc(OCC(=O)O)c(OCC)c2)SC1=Nc1ccc(OC)cc1,.,.,.,.,.
COc1cc2c(cc1OC)/C(=C/C(=O)c1ccc([N+](=O)[O-])c(C)c1)NCC2,.,/,.,.,.
SMILES,SR-BI DiI inh,AHR act,FXN GAA850 act,SR-BI uptake up,GASC-1 inh
O=C(c1cnn2c(C(F)F)cc(C3CC3)nc12)N1CCc2ccccc2C1,.,49.2,.,.,.
Cc1occc1-c1nnc(SCC(=O)c2ccc(F)cc2)o1,.,.,.,.,.
COc1cc2c(cc1OC)CN(C(=O)CSc1n[nH]c(N)n1)CC2,.,.,.,.,54
CC(/C=N/NC(=O)c1n[nH]c2c1CCC2)=C\c1ccccc1,.,.,.,.,.
O=c1c2c(nc3n1CCCCC3)-c1ccccc1CC21CCCC1,.,.,.,.,.
CCOC(=O)c1cccc(NC(=O)/C=C/c2cccc([N+](=O)[O-])c2)c1,72.8,.,.,.,.
CCCC(c1nnnn1C(C)(C)CC)N1CCN(C(=O)c2ccco2)CC1 (configuration not stated),.,.,.,.,.
COc1ccc(-c2csc(Nc3ccc(S(N)(=O)=O)cc3)n2)cc1,.,.,.,108,.
CC(C)c1ccc(CCNC(=O)CSC(=S)N2CCCC2)cc1,.,.,.,.,.
CC(C)(C)C1CCC2(CC1)C(Nc1cccc(C(F)(F)F)c1)=NC(=S)N2CC#N (configuration not stated),.,.,.,152,.
Cc1ccc2c(c1)sc(=NC(=O)C1CC1)n2C,.,54,.,.,.
